Values after ≈ are worked out from the molar mass of the structure shown. Active and inactive are the calls of the source. The rule behind the calls is not given here. Numbered stars: 1 amine (or outer) side, 2 acyl side, 3 side chain; on linkers, the order of the positions; unused ones are H or OH. Square brackets hold non-standard residues; d marks the D form. Peptide text beside a SMILES is read from it. X1 = C[C@H]1CCN([*:1])[C@@H]1C(=O)[*:2]; dLac(3-vinyl) = C=CC[C@@H](O)C(=O)O; NMeF = CN[C@@H](Cc1ccccc1)C(=O)O; Hica(2S) = CC(C)C[C@H](O)C(=O)O; NMeV = CN[C@H](C(=O)O)C(C)C; NMeA = CN[C@@H](C)C(=O)O; βAla = NCCC(=O)O
Experiments:
[1] = system: Vibrio anguillarum; assay: Antimicrobial activity against Vibrio anguillarum by well diffusion method; format: functional, organism-based
Summary of the method: (§1)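 Agar well diffusion assay against the bacterial test strain; chloromycetin run alongside as positive control. Method follows a cited earlier protocol.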

[2] = system: Vibrio harveyi; assay: Antimicrobial activity against Vibrio harveyi by well diffusion method; format: functional, organism-based; summary of the method: as §1
[3] = system: Vibrio alginolyticus; assay: Antimicrobial activity against Vibrio alginolyticus by well diffusion method; format: functional; summary of the method: as §1
[4] = system: Aeromonas hydrophila; assay: Antimicrobial activity against Aeromonas hydrophila by well diffusion method; format: functional, organism-based; summary of the method: as §1
[5] = system: Edwardsiella tarda; assay: Antimicrobial activity against Edwardsiella tarda by well diffusion method; format: functional, organism-based; summary of the method: as §1
[6] = system: Staphylococcus aureus; assay: Antimicrobial activity against Staphylococcus aureus by well diffusion method; format: functional
[7] = system: Escherichia coli; assay: Antimicrobial activity against Escherichia coli by well diffusion method; format: functional
[8] = system: Vibrio parahaemolyticus; assay: Antimicrobial activity against Vibrio parahaemolyticus by well diffusion method; format: functional, organism-based; summary of the method: as §1

SMILES	MIC [1]	MIC [2]	MIC [3]	MIC [4]	MIC [5]	MIC [6] [µg/mL]	MIC [7] [µg/mL]	MIC [8]
Cc1c(O)cc2c3c1[C@H](C)[C@@H](C)O[C@@H]3C[C@H](c1ccc(O)cc1)O2	inactive	inactive	16 µg/mL (≈ 49 µM)	inactive	inactive	8 (≈ 24.5 µM)	8 (≈ 24.5 µM)	inactive
CC(C)C[C@@H]1OC(=O)CCNC(=O)[C@H](Cc2ccccc2)N(C)C(=O)[C@H](C(C)C)N(C)C(=O)[C@H](Cc2ccccc2)NC(=O)[C@@H]2[C@@H](C)CCN2C1=O (cyclo(F[NMeV][NMeF][βAla][Hica(2S)][X1]))	inactive	inactive	inactive	inactive	inactive			inactive
C=CC[C@H]1OC(=O)CCNC(=O)[C@H](C)N(C)C(=O)[C@H](C(C)C)N(C)C(=O)[C@H]([C@@H](C)CC)NC(=O)[C@@H]2[C@@H](C)CCN2C1=O (cyclo(I[NMeV][NMeA][βAla][dLac(3-vinyl)][X1]))	inactive	inactive	inactive	inactive	inactive			inactive
COc1cc([C@H]2C[C@H]3O[C@H](C)[C@@H](C)c4c(C)c(O)cc(c43)O2)ccc1O	inactive	inactive	16 µg/mL (≈ 44.9 µM)	inactive	inactive	4 (≈ 11.2 µM)	2 (≈ 5.61 µM)	inactive
Cc1c(O)c(C(=O)O)c(O)c2c1[C@H](C)[C@@H](C)OC2=O	inactive	inactive	inactive	inactive	inactive			inactive
CC(C)C[C@@H]1OC(=O)CCNC(=O)[C@H](Cc2ccccc2)N(C)C(=O)[C@H](C(C)C)N(C)C(=O)[C@H](Cc2ccccc2)NC(=O)[C@@H]2CCCN2C1=O (cyclo(F[NMeV][NMeF][βAla][Hica(2S)]P))	inactive	inactive	inactive	inactive	inactive			inactive
C=CC[C@H]1OC(=O)CCNC(=O)[C@H](C)N(C)C(=O)[C@H](C(C)C)N(C)C(=O)[C@H]([C@@H](C)CC)NC(=O)[C@@H]2CCCN2C1=O (cyclo([dLac(3-vinyl)]PI[NMeV][NMeA][βAla]))	inactive	inactive	inactive	inactive	inactive			inactive
Cc1c2c(c3oc4cc(=O)c(C)c5c-4c(c3c1O)O[C@H](C)[C@H]5C)O[C@H](C)[C@H]2C	inactive	inactive	inactive	inactive	inactive			inactive
Cc1c(O)cc(O)c2c1[C@H](C)[C@@H](C)OC2=O	inactive	inactive	8 µg/mL (≈ 36 µM)	inactive	inactive			inactive
